Experiments:
[1] = target: Internal ribosome entry site (IRES); assay: Binding affinity to HCV IRES subdomain IIa RNA assessed as dissociation constant by MST assay; assay type: nucleic-acid assay, Hepacivirus hominis
How it was run: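 Same two-stranded IIa RNA, Cy5-labelled, annealed at 75 °C then cooled to room temperature for at least 20 min in 10 mM HEPES pH 7.0, 2 mM MgCl2. Used at 30 nM with compound from 1 mM (or 316/100 μM if solubility-limited) to 0.01 μM in 3.16-fold steps, 2% DMSO final. Thermophoresis read after 18 s laser on-time. KD from triplicates.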

[2] = system: Internal ribosome entry site (IRES); assay: Binding affinity to HCV IRES subdomain IIa RNA; conditions: Hepacivirus hominis; dose 0.001-1000 µM
[3] = target: Internal ribosome entry site (IRES); assay: Binding affinity to HCV IRES subdomain IIa RNA assessed as reduction in FRET signal by FRET assay; assay type: nucleic-acid assay, Hepacivirus hominis
How it was run: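 Two-stranded HCV IRES IIa RNA, 5'-Cy3 on one strand and 5'-Cy5 on the other, annealed at 75 °C then cooled to room temperature for at least 20 min in 10 mM HEPES pH 7.0, 2 mM MgCl2. RNA at 100 nM with compound; excitation 480 nm, Cy5 emission 670 nm. Dose–response 1 mM to 100 nM in 3.16-fold steps, 2% DMSO final. EC50 from at least triplicates.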

Kd [1] [µM] | Activity [2] | EC50 [3] [µM] | Structure (SMILES)
 | Dose-Dependent Effect |  | NC1=NC(c2ccccc2)n2c(nc3ccccc32)N1 (stereo unspecified)
 | Dose-Dependent Effect |  | COc1cccc(C2NC(N)=Nc3nc4ccccc4n32)c1 (stereo unspecified)
≥ 100 |  | ≥ 1000 | NC1=NC(c2cn[nH]c2-c2cccc(O)c2)n2c(nc3ccccc32)N1 (stereo unspecified)
 | Dose-Dependent Effect |  | NC1=Nc2nc3ccccc3n2C(C2CC2)N1 (stereo unspecified)

Second part, the molecule before the results:

Structure (SMILES) | Kd [1] [µM] | Activity [2] | EC50 [3] [µM]
N=C(N)NC(=O)c1nc(Cl)c(N)nc1N [AMILORIDE] | ≥ 100 |  | 
Nc1cc(-c2ccc3[nH]ncc3c2)c2cc[nH]c2n1 | ≥ 50 |  | 
CCOc1ccc2c(C)nc(NC(=N)N)nc2c1 | 189 |  | 
CNC(=N)Nc1nc(C)c2ccc(OC)cc2n1 | 88 |  | 
CC(C)NCC(O)COc1ccc2[nH]cc(CCN)c2c1 (stereo unspecified) | 134 |  | 
COc1ccc2c(C)nc(NC(=N)N)nc2c1 | 134 |  | 
